Reference: ChEMBL document CHEMBL3774344, “Role of a Preorganized Scaffold Presenting Four Residues of a GM-3 Lactone Mimetic on Melanoma Progression” (2016)
Activity calls are given as the source filed them. The calls are words filed in the database; no cut-off is given here.

Tests used:
A-375 [1] = assay: Antimigratory activity against human A375 cells at 50 uM after 24 hrs in presence cancer associated fibroblast by 2D-migration assay; assay type: functional, cell-based
In short: (§1)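 A375 cells incubated under hypoxia (1% O2) with conditioned medium from CAFs (derived ex vivo from aggressive human melanoma) or HDFs, with or without 50 μM compound. Cells then assayed for 2D migration or invasion through reconstituted Matrigel barrier in Boyden chambers.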

A-375 [2] = assay: Antiinvasion activity in human A375 cells at 50 uM after 24 hrs in presence of cancer associated fibroblast by Boyden invasion assay; assay type: functional, cell-based; in short: as §1
A-375 [3] = assay: Inhibition of cell migration in human A375 cells at 50 uM after 24 hrs by 2D-migration assay in presence of 10% serum; assay type: functional; conditions: A-375, 24 h
In short: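 Cells treated with 50 μM compound, then allowed to migrate 24 h toward 10% serum chemoattractant. Cells counted in a randomly chosen field per filter. At least three independent experiments; mean and SD.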

A-375 [4] = assay: Induction of apoptosis in serum-starved human A375 cells after 24 hrs by AnnexinV/PI-staining based flow cytometric analysis; assay type: functional, cell-based
In short: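 A375 cells serum-starved, detached and held in suspension for 24 h with compound. Apoptotic fraction measured by Annexin V–PI staining. At least three independent experiments; mean and SD.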

A-375 [5] = assay: Inhibition of cell adhesion in human A375 cells at 50 uM measured after 4 hrs in presence of fibronectin by crystal violet staining based assay; assay type: functional; conditions: A-375, 4 h
In short: (§2)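 A375 cells treated with 50 μM compound, then allowed to adhere to fibronectin-coated dishes for varying times up to 4 h, with no-fibronectin comparison. Percentage of adhered cells scored by crystal violet. At least three independent experiments; mean and SD.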

A-375 [6] = assay: Inhibition of cell invasion in human A375 cells at 50 uM after 24 hrs by Boyden invasion assay in presence of 10% serum; assay type: functional; conditions: A-375, 24 h
In short: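 Cells treated with 50 μM compound, then placed in Boyden chambers (8 μm pores) with Matrigel 3D barrier and allowed to invade toward 10% serum for 24 h. Cells crossing the filter counted. At least three independent experiments; mean and SD.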

[7] = Antitumor activity against mouse B16F10 cells xenografted in C57BL/6 mouse assessed as reduction in tumor volume at 400 ug, ip administered on day 0 to 72 followed by tumor implantation on day 69 measured every 2 to 3 days relative to PBS-treated control; set-up: scale not given: the % may be the effect or the level left
A-375 [8] = assay: Inhibition of cell adhesion in human A375 cells at 50 uM measured from 1 to 3 hrs in presence of fibronectin by crystal violet staining based assay; assay type: functional; in short: as §2

In the case of CCCOc1c2cc(CCCn3cc(CCO[C@H]4O[C@H](CO)[C@H](O)C5=C4SC[C@]4(C[C@@H](O)[C@@H](O)[C@@H]([C@@H](O)CO)O4)O5)nn3)cc1Cc1cc(CCCn3cc(CCO[C@H]4O[C@H](CO)[C@H](O)C5=C4SC[C@]4(C[C@@H](O)[C@@H](O)[C@@H]([C@@H](O)CO)O4)O5)nn3)cc(c1OCCC)Cc1cc(CCCn3cc(CCO[C@H]4O[C@H](CO)[C@H](O)C5=C4SC[C@]4(C[C@@H](O)[C@@H](O)[C@@H]([C@@H](O)CO)O4)O5)nn3)cc(c1OCCC)Cc1cc(CCCn3cc(CCO[C@H]4O[C@H](CO)[C@H](O)C5=C4SC[C@]4(C[C@@H](O)[C@@H](O)[C@@H]([C@@H](O)CO)O4)O5)nn3)cc(c1OCCC)C2, the Activity (A-375 [1]) is reported as “Active” and the Activity (A-375 [2]) is reported as “Active”.

For CC(C)=NOCC(=O)NCCCC[C@@H]1NC(=O)[C@H](CCCCNC(=O)CCCCC(=O)NCCCCCCO[C@H]2O[C@H](CO)[C@H](O)C3=C2SC[C@]2(C[C@@H](O)[C@@H](O)[C@@H]([C@H](O)CO)O2)O3)NC(=O)CNC(=O)[C@@H]2CCCN2C(=O)[C@H](CCCCNC(=O)CCCCC(=O)NCCCCCCO[C@@H]2O[C@@H](CO)[C@@H](O)C3=C2SC[C@@]2(C[C@@H](O)[C@@H](O)[C@@H]([C@H](O)CO)O2)O3)NC(=O)[C@H](C)NC(=O)[C@H](CCCCNC(=O)CCCCC(=O)NCCCCCCO[C@H]2O[C@H](CO)[C@H](O)C3=C2SC[C@]2(C[C@H](O)[C@H](O)[C@H]([C@@H](O)CO)O2)O3)NC(=O)CNC(=O)[C@@H]2CCCN2C(=O)[C@H](CCCCNC(=O)CCCCC(=O)NCCCCCCO[C@@H]2O[C@@H](CO)[C@@H](O)C3=C2SC[C@@]2(C[C@H](O)[C@H](O)[C@H]([C@@H](O)CO)O2)O3)NC1=O, the inhibition at 50 µM (A-375 [3]) was 30%, the Activity (A-375 [4]) was “Active” and the inhibition at 50 µM (A-375 [5]) was 50%. The Activity (A-375 [1]) was “Active”, the inhibition at 50 µM (A-375 [6]) was 30% and the Activity (A-375 [2]) was “Active”. The Activity [7] was >50% and the inhibition at 50 µM (A-375 [8]) was ≤ 30%.
